Among all 190,000 compounds or so, about 1,800 (0.95%) were called active.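 Rule for the calls: active = activation above the screen-wide mean of compound activation plus 3 SD (cut at about 130% in these data); inactive = the rest.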 Shown is part of a subset that was picked to be rich in actives.
Assay: enhancers of STAT3 transcriptional signaling – U3A cells, luciferase, luminescence, MLSCN library, primary screen (AID 871);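 note: 0% = background luminescence of wells with medium and substrate only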
Conditions: IL-6 STAT3-luciferase reporter, at 5.6 µM, stronger effect = higher value, 100% = signal with IL-6 EC80 alone
Outline: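 Test system: human U3A cells carrying STAT3-luciferase construct; control set: IL-6-only wells as 100% reference; timing: compound pre-incubation 1 h before IL-6, then 6 h stimulation at 37 °C; also added: IL-6 stimulus at 33 ng/mL final; evaluation: % activation versus median of IL-6-stimulated wells; detection: reporter luminescence signal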

Row | Structure (SMILES) | activation (% of control)
1 | O=C(Nc1nnc(C2CC2)s1)C1=NN(C2CCS(=O)(=O)C2)C(=O)CC1 (stereo not drawn) | 103% (inactive)
2 | COc1ccc(NC(=O)C(=O)NCC(=O)Nc2cccc(C(F)(F)F)c2)cc1 | 98.3% (inactive)
3 | Cc1sc2ncnc(Sc3nc4ccccc4s3)c2c1C | 135% (active)
4 | COC(=O)Cc1c(O)ccn(Cc2cccc(C(F)(F)F)c2)c1=O | 99.8% (inactive)
5 | O=C(COC(=O)c1ccccn1)Nc1cccc2ccccc12 | 94.8% (inactive)
6 | O=C(/C=C/c1ccccc1[N+](=O)[O-])NCC1CCCO1 (stereo not drawn) | 97.5% (inactive)
7 | CCN(CCn1cccn1)C(=O)CC1C(=O)NCCN1Cc1cccc(OC)c1OC (stereo not drawn) | 106% (inactive)
8 | OC(COc1cccc(OCC(O)CN2CCCC2)c1)CN1CCCC1 (stereo not drawn) | 101% (inactive)
9 | N#Cc1c(C(F)(F)F)cc(-c2ccc(Cl)cc2)nc1SCC(=O)O | 142% (active)
10 | N#Cc1ncc(C(F)(F)F)cc1Oc1cccnc1 | 107% (inactive)
11 | COc1ccc2c(CC(=O)OCC(=O)Nc3ccccc3[N+](=O)[O-])coc2c1 | 110% (inactive)
12 | COC(=O)c1ccc(CSc2nc3ccccc3c(=O)n2-c2cccc(OC)c2)o1 | 101% (inactive)
13 | Nc1ccc(OCC(O)C[n+]2ccc(CCS(=O)(=O)[O-])cc2)cc1 (stereo not drawn) | 101% (inactive)
14 | CSCCC(NC(=O)COc1ccccc1)C(=O)OCC(=O)c1cc2ccccc2o1 (stereo not drawn) | 116% (inactive)
15 | CC(C(=O)O)n1cnc2sc3c(c2c1=O)CCCC3 (stereo not drawn) | 102% (inactive)
16 | CCCCOc1ccc(NC(=O)[C@@H]2CCCN2C(=O)C2CCN(S(=O)(=O)c3ccc(C)cc3)CC2)cc1 | 102% (inactive)
17 | Cn1nnnc1NCc1ccc(Cl)c(Cl)c1 | 101% (inactive)
18 | C#CCSc1nnc(-c2sc3ccccc3c2Cl)o1 | 125% (inactive)
19 | CCS(=O)(=O)N1CCC(C(=O)N2CCN(c3ccccc3)CC2)CC1 | 103% (inactive)
20 | Cc1ccc(C(=O)N2CCCC(c3ccccc3)=N2)cc1 | 92.1% (inactive)
21 | COc1ncnc2sc3c(c12)CCCC3 | 104% (inactive)
22 | C=CCn1c(C)cc(C2=NNC(=NCC)SC2)c1C | 8.94% (inactive)
23 | Cc1ccc(Nc2nc(-c3sc(NC(=O)c4ccccc4)nc3C)cs2)cc1 | 138% (active)
24 | O=C(Nc1ccncc1)c1cc(-c2ccccn2)nc2ccc(Br)cc12 | 111% (inactive)

Row | Structure (SMILES) | activation (% of control)
25 | COc1ccc(C2C(C(C)=O)=C(O)C(=O)N2CCc2c[nH]c3ccccc23)cc1 (stereo not drawn) | 108% (inactive)
26 | COc1ccc(NC(=O)ON=C2c3ccccc3-c3ccccc32)cc1 | 152% (active)
27 | COc1ccccc1-c1nnc(SCC(=O)Nc2cc(C)on2)o1 | 91% (inactive)
28 | COCCn1c(C)cc(C2=NNC(=Nc3ccc(F)cc3)SC2)c1C | 133% (active)
29 | CCCC(=O)Nc1c(O)c2ccccc2[nH]c1=O | 101% (inactive)
30 | COc1cccc(-c2nn(C)c3sc(C(=O)N4CCN(c5ccccc5)CC4)cc23)c1 | 103% (inactive)
31 | COc1cc2c(cc1/C=C1/NC(=O)N(c3ccccc3)C1=O)OCO2 | 88.5% (inactive)
32 | CC(C)C(C)(C#N)NC(=O)CSc1nc2scc(-c3ccccc3)c2c(=O)[nH]1 (stereo not drawn) | 108% (inactive)
33 | COc1ccccc1CN(C)c1nnnn1-c1ccccc1 | 99.5% (inactive)
34 | CC(C)(C)C(=O)CN1C2=NCCN2c2ccccc21 | 96.1% (inactive)
35 | C=CCOc1ccc(/C=N/NC(=O)C(C)Sc2ccccn2)cc1OCC (stereo not drawn) | 106% (inactive)
36 | Cc1cc(NC(=O)CSc2nc3cc(Cl)ccc3c(=O)n2Cc2ccco2)no1 | 103% (inactive)
37 | C=CCn1c(-c2sc(-c3ccccc3)nc2C)n[nH]c1=S | 94.6% (inactive)
38 | O=C(C1=C(O)C(=O)N(c2ncccn2)C1c1cccs1)c1ccco1 (stereo not drawn) | 134% (active)
39 | Fc1ccc2nc(Nc3nc4c(s3)CCCC4)sc2c1 | 147% (active)
40 | Cc1cc(NC(=O)CN2CCCC(C)C2)n(-c2nc3ccccc3s2)n1 (stereo not drawn) | 113% (inactive)
41 | COc1ccccc1C(=O)NNC(=O)c1ccc(NC(=O)c2ccccc2)cc1 | 134% (active)
42 | Oc1oc(-c2ccccc2Br)nc1/C=N/c1ccccn1 | 107% (inactive)
43 | COCCCNc1nc2c(-c3cccc(C(F)(F)F)c3)nnn2c2ccccc12 | 147% (active)
44 | O=C(CNS(=O)(=O)c1ccccc1)NCC(=O)OCc1ccccc1F | 108% (inactive)
45 | C=Cn1c(C(=O)O)ccc1-c1ccc(OC)cc1 | 103% (inactive)
46 | Cc1ccc(NC(=O)CN2CCc3ccccc3C2)cc1 | 99.5% (inactive)
47 | Cc1ccc2nsnc2c1NC(=O)c1ccccc1[N+](=O)[O-] | 99.5% (inactive)
48 | Oc1cccc2ccc(/C=C/c3ccc(Br)s3)nc12 | 146% (active)

Source: PubChem BioAssay AID871 (The Scripps Research Institute Molecular Screening Center, 2007)
